The target in experiment [1] is T1, Mineralocorticoid receptor (Rattus norvegicus) (UniProt P22199).
T1 sequence (whole entry): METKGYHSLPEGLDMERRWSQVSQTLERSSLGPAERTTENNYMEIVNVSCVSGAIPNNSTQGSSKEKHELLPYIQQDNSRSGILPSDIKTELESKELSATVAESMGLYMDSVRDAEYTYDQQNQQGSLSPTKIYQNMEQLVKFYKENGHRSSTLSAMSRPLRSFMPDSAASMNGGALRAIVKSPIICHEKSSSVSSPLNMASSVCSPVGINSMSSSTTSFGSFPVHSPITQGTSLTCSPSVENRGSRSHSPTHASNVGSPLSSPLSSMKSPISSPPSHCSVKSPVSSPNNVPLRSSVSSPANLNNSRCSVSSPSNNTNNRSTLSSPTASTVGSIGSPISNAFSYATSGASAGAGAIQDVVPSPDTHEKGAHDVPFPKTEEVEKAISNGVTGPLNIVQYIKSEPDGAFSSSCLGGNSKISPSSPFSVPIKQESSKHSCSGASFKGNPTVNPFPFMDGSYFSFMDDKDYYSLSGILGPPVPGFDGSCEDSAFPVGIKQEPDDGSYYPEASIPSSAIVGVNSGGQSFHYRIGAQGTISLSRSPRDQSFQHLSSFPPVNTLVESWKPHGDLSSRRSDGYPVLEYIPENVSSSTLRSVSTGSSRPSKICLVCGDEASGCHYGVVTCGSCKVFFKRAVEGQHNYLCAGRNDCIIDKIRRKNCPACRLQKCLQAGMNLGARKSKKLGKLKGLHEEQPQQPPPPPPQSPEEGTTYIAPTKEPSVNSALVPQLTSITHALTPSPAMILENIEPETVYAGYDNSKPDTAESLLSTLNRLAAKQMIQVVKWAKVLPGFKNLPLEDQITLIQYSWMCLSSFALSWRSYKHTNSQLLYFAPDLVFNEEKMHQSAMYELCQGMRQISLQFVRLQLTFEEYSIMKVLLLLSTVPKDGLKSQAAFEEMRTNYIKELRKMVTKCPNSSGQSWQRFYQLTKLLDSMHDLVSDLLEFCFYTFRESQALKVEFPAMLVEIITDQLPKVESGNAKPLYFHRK
In words: Relative binding affinity against Mineralocorticoid receptor in Male Sprague-Dawley rats. The essentials:
(§1)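 Renal cytosol came from male Sprague-Dawley rats (4-8 weeks) adrenalectomized bilaterally 1 or 2 days earlier. It was incubated with various competitor concentrations and about 1 nM [3H]Ald for 42-48 h at 0 °C or 100-120 min at 25 °C. Bound and free steroid were separated by DCC.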

Experiment [2] has as its target T1, Mineralocorticoid receptor (Rattus norvegicus). Kind of experiment: In vivo relative Mineralocorticoid activity in Male Sprague-Dawley rats. Format: functional, organism-based.
Experiment [3] has the same target. Kind of experiment: Relative binding affinity against Mineralocorticoid Receptor in Male Sprague-Dawley rats. The essentials:
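Renal cytosol from male Sprague-Dawley rats (4-8 weeks) adrenalectomized bilaterally 1 or 2 days earlier. Incubated with various competitor concentrations and about 1 nM [3H]aldosterone, for 42-48 h at 0 °C or 100-120 min at 25 °C. Charcoal (DCC) separation of bound and free.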

Experiment [4] deals with T2, Androgen receptor (Rattus norvegicus) (UniProt P15207).
T2 sequence (whole entry): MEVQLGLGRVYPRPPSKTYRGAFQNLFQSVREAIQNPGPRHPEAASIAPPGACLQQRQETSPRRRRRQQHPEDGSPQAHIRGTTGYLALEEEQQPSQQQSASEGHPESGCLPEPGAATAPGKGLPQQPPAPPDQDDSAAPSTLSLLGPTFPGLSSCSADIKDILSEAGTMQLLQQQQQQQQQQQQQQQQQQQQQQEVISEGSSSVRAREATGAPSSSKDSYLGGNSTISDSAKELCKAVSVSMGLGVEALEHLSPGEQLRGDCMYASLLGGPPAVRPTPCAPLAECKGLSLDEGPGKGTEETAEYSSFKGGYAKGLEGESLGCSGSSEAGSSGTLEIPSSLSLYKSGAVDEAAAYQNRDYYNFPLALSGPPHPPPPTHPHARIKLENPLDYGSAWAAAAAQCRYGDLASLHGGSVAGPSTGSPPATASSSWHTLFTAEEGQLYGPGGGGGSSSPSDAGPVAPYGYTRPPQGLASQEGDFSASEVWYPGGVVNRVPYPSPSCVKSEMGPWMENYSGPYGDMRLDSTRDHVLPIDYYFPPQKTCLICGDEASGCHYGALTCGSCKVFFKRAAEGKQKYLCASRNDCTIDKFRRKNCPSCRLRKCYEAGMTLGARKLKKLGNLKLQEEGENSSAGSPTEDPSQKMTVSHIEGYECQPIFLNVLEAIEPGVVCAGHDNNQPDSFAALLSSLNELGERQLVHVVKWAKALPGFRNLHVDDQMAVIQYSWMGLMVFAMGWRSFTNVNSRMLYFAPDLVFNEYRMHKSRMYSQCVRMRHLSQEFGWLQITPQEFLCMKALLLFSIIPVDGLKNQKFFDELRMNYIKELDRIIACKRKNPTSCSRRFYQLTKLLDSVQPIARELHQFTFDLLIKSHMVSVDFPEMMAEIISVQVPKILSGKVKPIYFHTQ
Kind of experiment: Relative binding affinity against Androgen receptor in Male Sprague-Dawley rats. The essentials: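 Rat ventral prostate cytosol from 4-8-week-old rats castrated 1 day earlier. Incubated with various competitor concentrations and about 1 nM [3H]DHT or [3H]methyltrienolone for 16-20 h at 0 °C. Bound and free steroid separated by dextran-coated charcoal.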

In experiment [5] the target is T2, Androgen receptor (Rattus norvegicus). In words: In vivo relative androgenic activity in Male Sprague-Dawley rats. The experiment is classed as functional, organism-based.
Experiment [6] deals with T3, Progesterone receptor (Rattus norvegicus) (UniProt Q63449).
T3 sequence (whole entry): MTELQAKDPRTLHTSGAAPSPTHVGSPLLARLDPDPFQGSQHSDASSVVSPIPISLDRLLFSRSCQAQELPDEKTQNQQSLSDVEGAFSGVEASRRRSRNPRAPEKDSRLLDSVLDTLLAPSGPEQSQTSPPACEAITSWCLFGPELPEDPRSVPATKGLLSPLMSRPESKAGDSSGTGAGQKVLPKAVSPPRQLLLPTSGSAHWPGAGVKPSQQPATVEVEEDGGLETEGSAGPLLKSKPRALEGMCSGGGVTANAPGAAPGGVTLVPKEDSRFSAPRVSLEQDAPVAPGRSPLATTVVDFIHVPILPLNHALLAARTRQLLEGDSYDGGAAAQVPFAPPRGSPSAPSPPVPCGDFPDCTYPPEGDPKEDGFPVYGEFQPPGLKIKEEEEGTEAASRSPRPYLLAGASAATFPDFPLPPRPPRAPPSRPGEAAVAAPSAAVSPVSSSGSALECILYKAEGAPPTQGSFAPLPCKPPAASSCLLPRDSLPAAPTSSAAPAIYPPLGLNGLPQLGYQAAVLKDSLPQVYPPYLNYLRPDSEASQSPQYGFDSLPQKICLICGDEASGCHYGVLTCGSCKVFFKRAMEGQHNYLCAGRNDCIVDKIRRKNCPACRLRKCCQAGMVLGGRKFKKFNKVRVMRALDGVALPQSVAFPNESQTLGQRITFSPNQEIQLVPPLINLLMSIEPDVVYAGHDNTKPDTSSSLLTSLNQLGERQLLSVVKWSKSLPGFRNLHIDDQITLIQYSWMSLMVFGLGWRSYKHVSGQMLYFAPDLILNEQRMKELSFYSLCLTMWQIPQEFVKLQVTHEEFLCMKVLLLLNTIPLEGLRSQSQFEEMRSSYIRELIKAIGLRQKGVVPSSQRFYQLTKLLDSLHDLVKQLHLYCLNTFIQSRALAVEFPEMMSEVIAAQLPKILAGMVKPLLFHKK
Kind of experiment: Relative binding affinity against progesterone receptor in […].

For experiment [7], the target named is T3, Progesterone receptor (Rattus norvegicus). Kind of experiment: In vivo relative Progestational activity in Male Sprague-Dawley rats was determined. The experiment is classed as functional, organism-based.
For experiment [8], the target named is T1, Mineralocorticoid receptor (Rattus norvegicus). Kind of experiment: Relative binding affinity against mineralocorticoid receptor determined in rat renal cytosol using [3]Ald as ligand. The essentials:
as §1

For experiment [9] the target is unchanged. Kind of experiment: Agonist activity against Mineralocorticoid receptor was determined after subcutaneous administration in Male Sprague Dawley rats; (+) =positive. The experiment is classed as functional, organism-based. The note with it: filed as agonist.
The species named for a further experiment is Rattus norvegicus. In words: Displacement of [3H]promegestone from progestin receptor of rat uterine cytosol at 0 degree Centigrade. In outline: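 Uteri from estradiol-primed rats supplied the cytosol. It was incubated with various competitor concentrations and about 1 nM [3H]promegestone for 16-20 h at 0 °C. Bound and free steroid were separated by DCC. RBA (progesterone = 100%) = 100 × ratio of the 50%-inhibition concentrations of standard and competitor.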

The target of experiment [10] is T1, Mineralocorticoid receptor (Rattus norvegicus). Kind of experiment: Antagonist activity against Mineralocorticoid receptor was determined after subcutaneous administration in Male Sprague Dawley rats. Format: functional, organism-based. The essentials: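 Male rats were bilaterally adrenalectomized (bioassay modified from Kagawa). Ald (1 µg/kg) was given sc, immediately followed by test compound in sesame oil sc or orally. Urine was collected from 2 to 6 h after steroid. Potency came from the urinary Na/K ratio of sample versus control, with 95% confidence limits.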

Experiment [11] has the same target. In words: Relative binding affinity to the rat mineralocorticoid receptor determined in rat renal cytosol using [3]Ald as ligand. The essentials: as §1
For experiment [12] the target is unchanged. Kind of experiment: Relative potency compared to Aldosterone;Range 14-224. The experiment is classed as functional.

The source made the active and inactive calls. No cut-off for these calls is given here.

In [1], `C[C@]12CCC(=O)C=C1CC[C@@H]1[C@@H]2[C@H]2C[C@]3(CO2)[C@@H](C(=O)CO)CC[C@@H]13` showed a relative binding affinity (RBA) of 50.

In experiment [2], `C[C@]12C[C@H](O)[C@H]3[C@@H](CCC4=CC(=O)CC[C@@]43C)[C@@H]1CC[C@@H]2C(=O)CO` displayed a Relative activity of 0.14. For the same compound, the RBA in experiment [3] was found to be 14%.

`C[C@]12CC[C@H]3[C@@H](CCC4=CC(=O)CC[C@@]43C)[C@@H]1CC[C@@H]2C(=O)CO` had a Relative activity in experiment [2] of 1. This compound also displayed an RBA in [3] of 58%.

For the compound `C[C@]12CC[C@H]3[C@@H](CCC4CC(=O)CC[C@@H]43)[C@@H]1CC[C@@H]2O` (some centres undefined), the relative binding affinity (RBA) in experiment [4] amounted to 59. Also, in [5], the Relative activity stood at 0.1.

Regarding `CC(=O)[C@H]1CC[C@H]2[C@@H]3CCC4=CC(=O)CC[C@@H]4[C@H]3CC[C@]12C`, the relative binding affinity (RBA) in [6] turned out to be 650. Besides, in [7], the Relative activity was found to be 10.7.

The compound `CC12CCC(=O)C=C1CCC1C2C=CC2(C)C(O)CCC12` (centres undefined) yielded a relative binding affinity (RBA) in experiment [4] of 120. In addition, the Relative activity in [5] amounted to 0.7.

For `CC12CCC(=O)C=C1C1CC1C1C2C=CC2(C)C1CC[C@@]21CCC(=O)O1` (some centres undefined), the RBA was 580% in experiment [8], 56% in the experiment filed under Rattus norvegicus and 30% in [11]. Besides, in [9], the Activity result was “Agonist”. For the same compound, in [10], the result was inactive. The same compound came in with a Relative potency in [12] of 14.

As to `CC(=O)[C@H]1CC[C@H]2[C@@H]3CCC4=CC(=O)CC[C@]4(C)[C@H]3C=C[C@]12C`, the relative binding affinity (RBA) in experiment [6] is 220. The compound also returned a Relative activity in experiment [7] of 3.

Source of the values: ChEMBL document CHEMBL1123888, “Aldosterone antagonists. 2. Synthesis and biological activities of 11,12-dehydropregnane derivatives” (J Med Chem, 1987).
